Assay results collected from several papers.
Lines come from different studies, so protocols differ.
Target: Mitogen-activated protein kinase kinase kinase 20 (MAP3K20, Homo sapiens, UniProt Q9NYL2)

Compound | test | setting | quantity | result
O=C1Nc2ccc(Cl)cc2C1=Cc1cc(Cl)c(O)c(Cl)c1 | cell-free assay | 0.5 µM | remaining signal | 77.4%
CCOc1cc(-c2nncn2C)ccc1Nc1ncc2cc(C)nc(NCC(C)(C)C)c2n1 | cell-free assay, TR-FRET | 1 µM | inhibition | ≤ 15%
CC(C)(C)c1nc2c(s1)c1nc(N)ncc1c1ccc(NS(=O)(=O)c3c(F)cccc3F)c(F)c12 | enzyme activity, inhibitor, radiometric | 1 µM | remaining activity | 103%
N#CC1c2c([nH]c3c(Cl)c(Cl)ccc23)C(=O)NC12CCCCC2 (racemic) | thermal stability, DSF | 10 µM | ΔTm | -0.3 °C
COc1ccc2c(O[C@@H]3C[C@H]4C(=O)N[C@]5(C(=O)O)CC5/C=C\CCCCC[C@H](NC(=O)OC5CCCC5)C(=O)N4C3)cc(-c3csc(NC(=O)C(C)C)n3)nc2c1C (some centres unmarked) | cell-free assay, competition with immobilised ligand | 1 µM | remaining binding | 83%
Cn1c2c(Cl)c(Cl)ccc2c2cn[nH]c(=O)c21 | thermal stability, DSF | 10 µM | ΔTm | 0.4 °C
CC(=O)c1c(NS(C)(=O)=O)c2cc(-c3ccc(Cl)cc3)c(-c3ccc(Cl)cc3Cl)nc2n(C)c1=O | cell-free assay, competition with immobilised ligand | 1 µM | remaining binding | 92%
O=C(Nc1cnn(-c2csc(C(=O)NC3COC3)c2)c1)Nc1c(F)cccc1Cl | enzyme activity, inhibitor | 5 µM | remaining activity | 90.4%
CN1CC(Oc2cnc(C#N)cc2-c2ccn3nc(NC(=O)C4CC4)cc3c2)C1 | enzyme activity, inhibitor | 1 µM | inhibition | 12%
COc1cc2nccc(Oc3ccc(NC(=O)c4c5n(n(-c6ccc(F)cc6)c4=O)CCCC5)cc3)c2cc1OC | enzyme activity, inhibitor | 0.1 µM | inhibition | -4%
O=C(Nc1cnn(-c2csc(C(=O)NC3COC3)c2)c1)Nc1ccccc1Cl | enzyme activity, inhibitor | 5 µM | remaining activity | 101%
Cc1nccc(COC(=O)N2C[C@@H]3[C@@H](CNC(=O)c4ccc5[nH]nnc5c4)[C@@H]3C2)n1 | cell-free assay, competition with immobilised ligand | 1 µM | remaining binding | 90%
Cc1ccc(NC(=O)c2ccc(CN3CCN(C)CC3)cc2)cc1Nc1nc(-c2cccnc2)cs1 | cell-free assay | 0.5 µM | remaining signal | 86.8%
COc1cccc2c(NCc3ccccc3)nc(-n3c(N)nc4ccccc43)nc12 | target engagement in cells, inhibitor, chemoproteomics | 20 mM | inhibition | -3.3%
Nc1ncnc2c1ncn2[C@@H]1O[C@H](COP(=O)(O)OP(=O)(O)OP(=O)(O)O)[C@@H](O)[C@H]1O | enzyme activity, substrate, mass spectrometry |  | Km | 140 µM
CNC(=O)c1cc(Oc2ccc(NC(=O)Nc3ccc(Cl)c(C(F)(F)F)c3)cc2)ccn1 | cell-free assay | 0.5 µM | remaining signal | 16.7%
CCCCNc1ncc2c(-c3ccc(F)cc3)nn(C[C@H]3CC[C@H](N)CC3)c2n1 | target engagement in cells, inhibitor, chemoproteomics | 20 mM | inhibition | 35.9%
Cn1c2c(c3ccc(Cl)c(Cl)c31)C(C#N)C1(CCCC1)NC2=O (centres unmarked) | thermal stability, DSF | 10 µM | ΔTm | -0.1 °C
Nc1c(C(=O)NCc2ccc(C(=O)NCCCC3CCCCC3)cc2)cnn1-c1ccccc1 | binding, competition with immobilised ligand | 1 µM | remaining binding | 42%
Cn1c2c(c3ccc(Cl)c(Cl)c31)C(C#N)C1(CCOCC1)NC2=O (centres unmarked) | thermal stability, DSF | 10 µM | ΔTm | 0.1 °C
O=C(N1CCS(=O)(=O)CC1)N1C[C@H](c2ccc(OC(F)(F)F)cc2)C[C@H](c2nc(C3CC3)no2)C1 | cell-free assay, competition with immobilised ligand | 1 µM | remaining binding | 100%
O=C1NC(=O)c2cc(Nc3ccc(F)cc3)c(Nc3ccc(F)cc3)cc21 | cell-free assay | 0.5 µM | remaining signal | 94.5%
CSc1cccnc1N1CCN(Cc2nc3ccccc3[nH]2)CC1 | cell-free assay, competition with immobilised ligand | 1 µM | remaining binding | 100%
Cn1c2c(c3ccc(Cl)c(Cl)c31)C(C#N)C1(CCNCC1)NC2=O (racemic) | thermal stability, DSF | 10 µM | ΔTm | 0 °C
CNC(=O)c1ccc(Nc2ncc(C(F)(F)F)c(NCc3nccnc3N(C)S(C)(=O)=O)n2)cc1 | cell-free assay, competition with immobilised ligand | 0.1 µM | remaining binding | 100%
CCC1(CC)NC(=O)c2c(c3ccc(Cl)c(Cl)c3n2C)C1C#N (centres unmarked) | thermal stability, DSF | 10 µM | ΔTm | 0 °C
